Measurements: ChEMBL document CHEMBL6153049, “Functionalized regioisomers of the natural product phenazines myxin and iodinin as potent inhibitors of Mycobacterium tuberculosis and human acute myeloid leukemia cells” (Eur J Med Chem, 2025)

Key:
Assay type in all cases: functional, organism-based
Details in all cases: 168 h
[1] = test system: Mycobacterium tuberculosis; assay: Antimycobacterial activity against INH-resistant Mycobacterium tuberculosis expressing katG+ assessed as bacterial growth inhibition measured after 1 week by MABA assay
Procedure, shortened: (§1)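 Colonies grown on 7H10+OADC agar at 37 °C, then to mid-log in 7H9+OADC; about 4×10^5 CFU/mL inoculated into 7H9 with escalating compound concentrations. Incubated 37 °C for 1 week, then resazurin (0.6 mM in PBS) mixed 8:5 with 20 % Tween 80 was added and incubated overnight at 37 °C. Fluorescent resorufin read-out gave IC50.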

[2] = test system: Mycobacterium tuberculosis; assay: Antimycobacterial activity against Rifampicin-resistant Mycobacterium tuberculosis expressing rpoB+ assessed as bacterial growth inhibition measured after 1 week by MABA assay; procedure, shortened: as §1
[3] = test system: Mycobacterium tuberculosis; assay: Antimycobacterial activity against INH-resistant Mycobacterium tuberculosis expressing inhA+ assessed as bacterial growth inhibition measured after 1 week by MABA assay; procedure, shortened: as §1

| Structure (SMILES) | IC50 [1] [nM] | IC50 [2] [nM] | IC50 [3] [nM] |
| --- | --- | --- | --- |
| [O-][n+]1c2cccc(O)c2[n+]([O-])c2cccc(O)c21 | 70 |  |  |
| CCOCOc1cc(OC)c2c(c1)[n+]([O-])c1ccccc1[n+]2[O-] | 62.5 | 31.2 | 31.2 |
| CCOC(=O)COc1cc(O)c2c(c1)[n+]([O-])c1ccccc1[n+]2[O-] | 250 | 250 | 62.5 |
| CCOCOc1cc(O)c2c(c1)[n+]([O-])c1ccccc1[n+]2[O-] | 62.5 | 31.2 | 4 |
| CC(=O)Oc1cc(O)c2c(c1)[n+]([O-])c1ccccc1[n+]2[O-] | 1000 | 1000 | 500 |
| COc1cc(OC)c2c(c1)[n+]([O-])c1ccccc1[n+]2[O-] | 125 | 125 | 125 |
| COc1cccc2c1[n+]([O-])c1ccccc1[n+]2[O-] | 125 | 125 | 125 |
| [O-][n+]1c2ccccc2[n+]([O-])c2c(O)cccc21 | 50 |  |  |
| COc1cc(OC(C)=O)c2c(c1)[n+]([O-])c1ccccc1[n+]2[O-] | 125 | 250 | 125 |
| COc1cccc2c1[n+]([O-])c1cccc(O)c1[n+]2[O-] | 62.5 | 62.5 | 62.5 |
| [O-][n+]1c2ccccc2[n+]([O-])c2c(O)cc(O)cc21 | 500 | 1000 | 125 |
| COc1cc(O)c2c(c1)[n+]([O-])c1ccccc1[n+]2[O-] | 62.5 | 62.5 | 16 |
| COCOc1cc(O)c2c(c1)[n+]([O-])c1ccccc1[n+]2[O-] | 125 | 125 | 125 |
| CCOC(=O)COc1cc(OC)c2c(c1)[n+]([O-])c1ccccc1[n+]2[O-] | 250 | 250 | 250 |
| CCOc1cc(O)c2c(c1)[n+]([O-])c1ccccc1[n+]2[O-] | 62.5 | 62.5 | 4 |
